According to ChEMBL document CHEMBL1148636, “Novel analogues of degarelix incorporating hydroxy-, methoxy-, and pegylated-urea moieties at positions 3, 5, 6 and the N-terminus. Part III” (J Med Chem, 2006):
Converted amounts (≈) assume the structure as drawn. Numbered stars: 1 amine (or outer) side, 2 acyl side, 3 side chain; on linkers, the order of the positions; unused ones are H or OH. Square brackets hold non-standard residues; d marks the D form. Side chains are listed from the residue outwards. Peptide text beside a SMILES is read from it. * marks the point of attachment. dPhe(4-NHCONH2) = NC(=O)Nc1ccc(C[C@@H](N)C(=O)O)cc1; Dihydroorotyl(S) = O=C1C[C@@H](C(=O)*)NC(=O)N1; dPhe(4-NH2) = Nc1ccc(C[C@@H](N)C(=O)O)cc1; dPhe(4-Cl) = N[C@H](Cc1ccc(Cl)cc1)C(=O)O; Phe(4-NH2) = Nc1ccc(C[C@H](N)C(=O)O)cc1; d2Nal = N[C@H](Cc1ccc2ccccc2c1)C(=O)O; Lys(iPr) = CC(C)NCCCC[C@H](N)C(=O)O; NHCH2CH2OCH2CH2OEt = CCOCCOCCN*; d3Pal = N[C@H](Cc1cccnc1)C(=O)O; Methoxycarbamoyl = CONC(=O)*; PEG3 = NCCOCCOCCOCCC(=O)O; CO = O=C([*:1])[*:2]; Butyryl = CCCC(=O)*

system: Mast cell (Rattus norvegicus); experiment: Histamine release in mast cells by ELISA

| Compound | EC50 [µg/mL] |
| --- | --- |
| CC(=O)N[C@H](Cc1ccc2ccccc2c1)C(=O)N[C@H](Cc1ccc(Cl)cc1)C(=O)N[C@H](Cc1cccnc1)C(=O)N[C@@H](CO)C(=O)N[C@@H](Cc1ccc(NC(=O)NO)cc1)C(=O)N[C@H](Cc1ccc(NC(N)=O)cc1)C(=O)N[C@@H](CC(C)C)C(=O)N[C@@H](CCCCNC(C)C)C(=O)N1CCC[C@H]1C(=O)N[C@H](C)C(N)=O | 118 (≈ 75.9 µM) |

target: T1, Gonadotropin-releasing hormone receptor (Homo sapiens, UniProt P30968); experiment: Antagonist activity at human GnRH receptor expressed in HEK293 cells as inhibition of GnRH-induced LH secretion by reporter gene assay; format: functional, cell-based
T1 sequence (P30968 whole entry): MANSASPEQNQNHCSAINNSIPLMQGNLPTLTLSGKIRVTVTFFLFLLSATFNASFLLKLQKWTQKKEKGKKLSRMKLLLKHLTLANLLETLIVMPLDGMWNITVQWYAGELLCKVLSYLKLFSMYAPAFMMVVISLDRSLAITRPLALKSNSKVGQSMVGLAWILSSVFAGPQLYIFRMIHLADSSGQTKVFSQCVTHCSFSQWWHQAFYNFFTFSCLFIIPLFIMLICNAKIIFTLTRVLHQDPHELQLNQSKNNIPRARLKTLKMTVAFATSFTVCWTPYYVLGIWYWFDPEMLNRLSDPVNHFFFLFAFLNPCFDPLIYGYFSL
How it was run: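 HEK293 cells stably expressing cloned human GnRH receptor plus luciferase reporter under LH alpha subunit promoter; plated 5 × 10^4 cells/well, overnight 37 °C. Compounds in 1% DMSO, 11 half-log concentrations in duplicate, 10 min preincubation, then GnRH 1 nM final, ≥5 h at 37 °C; luminescence read. Percent of control fitted to IC50; geometric mean of ≥2 independent experiments.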

| Compound | IC50 [nM] |
| --- | --- |
| CONC(=O)NCC[C@@H](NC(=O)[C@@H](Cc1ccc(Cl)cc1)NC(=O)[C@@H](Cc1ccc2ccccc2c1)NC(C)=O)C(=O)N[C@@H](CO)C(=O)N[C@@H](Cc1ccc(NC(=O)[C@@H]2CC(=O)NC(=O)N2)cc1)C(=O)N[C@H](Cc1ccc(NC(N)=O)cc1)C(=O)N[C@@H](CC(C)C)C(=O)N[C@@H](CCCCNC(C)C)C(=O)N1CCC[C@H]1C(=O)N[C@H](C)C(N)=O | 1.69 |
| CCCCCCCC(=O)N[C@H](Cc1ccc2ccccc2c1)C(=O)N[C@H](Cc1ccc(Cl)cc1)C(=O)N[C@H](Cc1cccnc1)C(=O)N[C@@H](CO)C(=O)N[C@@H](Cc1ccc(NC(=O)[C@@H]2CC(=O)NC(=O)N2)cc1)C(=O)N[C@H](Cc1ccc(NC(=O)NOC)cc1)C(=O)N[C@@H](CC(C)C)C(=O)N[C@@H](CCCCNC(C)C)C(=O)N1CCC[C@H]1C(=O)N[C@H](C)C(N)=O | 9.47 |
| CC(=O)N[C@H](Cc1ccc2ccccc2c1)C(=O)N[C@H](Cc1ccc(Cl)cc1)C(=O)N[C@H](Cc1cccnc1)C(=O)N[C@@H](CO)C(=O)N[C@@H](Cc1ccc(NC(=O)[C@@H]2CC(=O)NC(=O)N2)cc1)C(=O)N[C@H](Cc1ccc(NC(=O)NO)cc1)C(=O)N[C@@H](CC(C)C)C(=O)N[C@@H](CCCCNC(C)C)C(=O)N1CCC[C@H]1C(=O)N[C@H](C)C(N)=O | 0.8 |
| CCCCCCCC(=O)N[C@H](Cc1ccc2ccccc2c1)C(=O)N[C@H](Cc1ccc(Cl)cc1)C(=O)N[C@H](Cc1cccnc1)C(=O)N[C@@H](CO)C(=O)N[C@@H](Cc1ccc(NC(=O)NOC)cc1)C(=O)N[C@H](Cc1ccc(NC(N)=O)cc1)C(=O)N[C@@H](CC(C)C)C(=O)N[C@@H](CCCCNC(C)C)C(=O)N1CCC[C@H]1C(=O)N[C@H](C)C(N)=O | 4.17 |
| CCCC(=O)N[C@H](Cc1ccc2ccccc2c1)C(=O)N[C@H](Cc1ccc(Cl)cc1)C(=O)N[C@H](Cc1cccnc1)C(=O)N[C@@H](CO)C(=O)N[C@@H](Cc1ccc(NC(=O)[C@@H]2CC(=O)NC(=O)N2)cc1)C(=O)N[C@H](Cc1ccc(NC(=O)NOC)cc1)C(=O)N[C@@H](CC(C)C)C(=O)N[C@@H](CCCCNC(C)C)C(=O)N1CCC[C@H]1C(=O)N[C@H](C)C(N)=O | 2.13 |
| CCOCCOCCNC(=O)Nc1ccc(C[C@@H](NC(=O)[C@H](Cc2ccc(NC(=O)[C@@H]3CC(=O)NC(=O)N3)cc2)NC(=O)[C@H](CO)NC(=O)[C@@H](Cc2cccnc2)NC(=O)[C@@H](Cc2ccc(Cl)cc2)NC(=O)[C@@H](Cc2ccc3ccccc3c2)NC(=O)NCCOCCOCC)C(=O)N[C@@H](CC(C)C)C(=O)N[C@@H](CCCCNC(C)C)C(=O)N2CCC[C@H]2C(=O)N[C@H](C)C(N)=O)cc1 | 4.55 |
| CONC(=O)Nc1ccc(C[C@H](NC(=O)[C@H](CO)NC(=O)[C@@H](Cc2cccnc2)NC(=O)[C@@H](Cc2ccc(Cl)cc2)NC(=O)[C@@H](Cc2ccc3ccccc3c2)NC(C)=O)C(=O)N[C@H](Cc2ccc(NC(=O)NOC)cc2)C(=O)N[C@@H](CC(C)C)C(=O)N[C@@H](CCCNC(=O)CNC(C)C)C(=O)N2CCC[C@H]2C(=O)N[C@H](C)C(N)=O)cc1 | 1.53 |
| CCOCCOCCNC(=O)Nc1ccc(C[C@H](NC(=O)[C@H](CO)NC(=O)[C@@H](Cc2cccnc2)NC(=O)[C@@H](Cc2ccc(Cl)cc2)NC(=O)[C@@H](Cc2ccc3ccccc3c2)NC(C)=O)C(=O)N[C@H](Cc2ccc(NC(=O)NCCOCCOCC)cc2)C(=O)N[C@@H](CC(C)C)C(=O)N[C@@H](CCCCNC(C)C)C(=O)N2CCC[C@H]2C(=O)N[C@H](C)C(N)=O)cc1 | 2.04 |
| CCOCCOCCNC(=O)Nc1ccc(C[C@@H](NC(=O)[C@H](Cc2ccc(NC(=O)[C@@H]3CC(=O)NC(=O)N3)cc2)NC(=O)[C@H](CO)NC(=O)[C@@H](Cc2cccnc2)NC(=O)[C@@H](Cc2ccc(Cl)cc2)NC(=O)[C@@H](Cc2ccc3ccccc3c2)NC(C)=O)C(=O)N[C@@H](CC(C)C)C(=O)N[C@@H](CCCCNC(C)C)C(=O)N2CCC[C@H]2C(=O)N[C@H](C)C(N)=O)cc1 (Ac-[d2Nal][dPhe(4-Cl)][d3Pal]S[Phe(4-NH2)](Dihydroorotyl(S))[dPhe(4-NH2)]([CO-NHCH2CH2OCH2CH2OEt])L[Lys(iPr)]P[dA]-NH2) | 0.88 |
| CONC(=O)NC[C@@H](NC(=O)[C@@H](Cc1ccc(Cl)cc1)NC(=O)[C@@H](Cc1ccc2ccccc2c1)NC(C)=O)C(=O)N[C@@H](CO)C(=O)N[C@@H](Cc1ccc(NC(=O)[C@@H]2CC(=O)NC(=O)N2)cc1)C(=O)N[C@H](Cc1ccc(NC(N)=O)cc1)C(=O)N[C@@H](CC(C)C)C(=O)N[C@@H](CCCCNC(C)C)C(=O)N1CCC[C@H]1C(=O)N[C@H](C)C(N)=O | 3.16 |
| CONC(=O)NCC[C@@H](NC(=O)[C@@H](Cc1ccc(Cl)cc1)NC(=O)[C@@H](Cc1ccc2ccccc2c1)NC(C)=O)C(=O)N[C@@H](CO)C(=O)N[C@@H](Cc1ccc(NC(=O)NOC)cc1)C(=O)N[C@H](Cc1ccc(NC(=O)NOC)cc1)C(=O)N[C@@H](CC(C)C)C(=O)N[C@@H](CCCCNC(C)C)C(=O)N1CCC[C@H]1C(=O)N[C@H](C)C(N)=O | 1.49 |
| CONC(=O)Nc1ccc(C[C@H](NC(=O)[C@H](CO)NC(=O)[C@@H](CCC(N)=O)NC(=O)[C@@H](Cc2ccc(Cl)cc2)NC(=O)[C@@H](Cc2ccc3ccccc3c2)NC(C)=O)C(=O)N[C@H](Cc2ccc(NC(=O)NOC)cc2)C(=O)N[C@@H](CC(C)C)C(=O)N[C@@H](CCCCNC(C)C)C(=O)N2CCC[C@H]2C(=O)N[C@H](C)C(N)=O)cc1 | 2.98 |
| CC(=O)N[C@H](Cc1ccc2ccccc2c1)C(=O)N[C@H](Cc1ccc(Cl)cc1)C(=O)N[C@H](Cc1cccnc1)C(=O)N[C@@H](CO)C(=O)N[C@@H](Cc1ccc(NC(=O)NO)cc1)C(=O)N[C@H](Cc1ccc(NC(N)=O)cc1)C(=O)N[C@@H](CC(C)C)C(=O)N[C@@H](CCCCNC(C)C)C(=O)N1CCC[C@H]1C(=O)N[C@H](C)C(N)=O | 0.86 |
| CCCC(=O)N[C@H](Cc1ccc2ccccc2c1)C(=O)N[C@H](Cc1ccc(Cl)cc1)C(=O)N[C@H](Cc1cccnc1)C(=O)N[C@@H](CO)C(=O)N[C@@H](Cc1ccc(NC(=O)NOC)cc1)C(=O)N[C@H](Cc1ccc(NC(=O)NOC)cc1)C(=O)N[C@@H](CC(C)C)C(=O)N[C@@H](CCCCNC(C)C)C(=O)N1CCC[C@H]1C(=O)N[C@H](C)C(N)=O (Butyryl-[d2Nal][dPhe(4-Cl)][d3Pal]S[Phe(4-NH2)](Methoxycarbamoyl)[dPhe(4-NH2)](Methoxycarbamoyl)L[Lys(iPr)]P[dA]-NH2) | 1.37 |
| CONC(=O)NCCOCCOCCOCCC(=O)Nc1ccc(C[C@H](NC(=O)[C@H](CO)NC(=O)[C@@H](Cc2cccnc2)NC(=O)[C@@H](Cc2ccc(Cl)cc2)NC(=O)[C@@H](Cc2ccc3ccccc3c2)NC(C)=O)C(=O)N[C@H](Cc2ccc(NC(N)=O)cc2)C(=O)N[C@@H](CC(C)C)C(=O)N[C@@H](CCCCNC(C)C)C(=O)N2CCC[C@H]2C(=O)N[C@H](C)C(N)=O)cc1 (Ac-[d2Nal][dPhe(4-Cl)][d3Pal]S[Phe(4-NH2)]([PEG3-Methoxycarbamoyl])[dPhe(4-NHCONH2)]L[Lys(iPr)]P[dA]-NH2) | 1.06 |
| CCOCCOCCNC(=O)Nc1ccc(C[C@H](NC(=O)[C@H](CO)NC(=O)[C@@H](Cc2cccnc2)NC(=O)[C@@H](Cc2ccc(Cl)cc2)NC(=O)[C@@H](Cc2ccc3ccccc3c2)NC(=O)NCCOCCOCC)C(=O)N[C@H](Cc2ccc(NC(=O)NCCOCCOCC)cc2)C(=O)N[C@@H](CC(C)C)C(=O)N[C@@H](CCCCNC(C)C)C(=O)N2CCC[C@H]2C(=O)N[C@H](C)C(N)=O)cc1 | 2.55 |
| CONC(=O)NCCOCCOCCOCCOCCOCCOCCC(=O)Nc1ccc(C[C@@H](NC(=O)[C@H](Cc2ccc(NC(=O)NOC)cc2)NC(=O)[C@H](CO)NC(=O)[C@@H](Cc2cccnc2)NC(=O)[C@@H](Cc2ccc(Cl)cc2)NC(=O)[C@@H](Cc2ccc3ccccc3c2)NC(C)=O)C(=O)N[C@@H](CC(C)C)C(=O)N[C@@H](CCCCNC(C)C)C(=O)N2CCC[C@H]2C(=O)N[C@H](C)C(N)=O)cc1 | 1.67 |
| CCCCCCCC(=O)N[C@H](Cc1ccc2ccccc2c1)C(=O)N[C@H](Cc1ccc(Cl)cc1)C(=O)N[C@H](Cc1cccnc1)C(=O)N[C@@H](CO)C(=O)N[C@@H](Cc1ccc(NC(=O)NOC)cc1)C(=O)N[C@H](Cc1ccc(NC(=O)NOC)cc1)C(=O)N[C@@H](CC(C)C)C(=O)N[C@@H](CCCCNC(C)C)C(=O)N1CCC[C@H]1C(=O)N[C@H](C)C(N)=O | 4.99 |
| CC(=O)N[C@H](Cc1ccc2ccccc2c1)C(=O)N[C@H](Cc1ccc(Cl)cc1)C(=O)N[C@H](CNC(=O)NO)C(=O)N[C@@H](CO)C(=O)N[C@@H](Cc1ccc(NC(=O)[C@@H]2CC(=O)NC(=O)N2)cc1)C(=O)N[C@H](Cc1ccc(NC(N)=O)cc1)C(=O)N[C@@H](CC(C)C)C(=O)N[C@@H](CCCCNC(C)C)C(=O)N1CCC[C@H]1C(=O)N[C@H](C)C(N)=O | 3.46 |
| CC(=O)N[C@H](Cc1ccc2ccccc2c1)C(=O)N[C@H](Cc1ccc(Cl)cc1)C(=O)N[C@H](CCNC(=O)NO)C(=O)N[C@@H](CO)C(=O)N[C@@H](Cc1ccc(NC(=O)[C@@H]2CC(=O)NC(=O)N2)cc1)C(=O)N[C@H](Cc1ccc(NC(N)=O)cc1)C(=O)N[C@@H](CC(C)C)C(=O)N[C@@H](CCCCNC(C)C)C(=O)N1CCC[C@H]1C(=O)N[C@H](C)C(N)=O | 2.68 |
| CCCC(=O)N[C@H](Cc1ccc2ccccc2c1)C(=O)N[C@H](Cc1ccc(Cl)cc1)C(=O)N[C@H](Cc1cccnc1)C(=O)N[C@@H](CO)C(=O)N[C@@H](Cc1ccc(NC(=O)NOC)cc1)C(=O)N[C@H](Cc1ccc(NC(N)=O)cc1)C(=O)N[C@@H](CC(C)C)C(=O)N[C@@H](CCCCNC(C)C)C(=O)N1CCC[C@H]1C(=O)N[C@H](C)C(N)=O | 1.46 |
